Measured values taken from ChEMBL document CHEMBL3124806, “Imidazopyridine-fused [1,3]-diazepinones: synthesis and antiproliferative activity” (Eur J Med Chem, 2014).
Active and inactive are the calls of the source. The rule behind the calls is not given here.

Key:
MDA-MB-435 [1] = assay: Cell cycle arrest in human MDA-MB-435 cells assessed as accumulation at subG1 phase at 5 uM after 48 hrs by propidium iodide staining-based FACS analysis (reference value: 0.1%); format: functional
[2] = Cytotoxicity against human OVCAR5 cells after 48 hrs by SRB assay; format: functional; settings: OVCAR-5, 48 h
In short: (§1)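 NCI-60 five-dose screen: cells exposed continuously for 48 h across 100 to 0.01 µM. Growth or viability estimated by sulforhodamine B protein staining, read spectrophotometrically against untreated controls; IC50 taken from the dose-response.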

MDA-MB-435 [3] = assay: Cytotoxicity against human MDA-MB-435 cells after 48 hrs by MTT assay; format: functional, cell-based; settings: MDA-MB-435, 48 h
In short: (§2)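 Melanoma lines grown at 37 °C in humidified 5% CO2: MDA-MB-435 in DMEM/Ham's F12 1:1 with 10% FCS and antibiotics, SK-MEL-2 in RPMI-1640 with 10% FCS. Cells plated 24 h, then exposed 48 h to 100–0.01 µM (dilutions from fresh 100 µM stock in medium). MTT 0.5 mg/mL added for 4 h, crystals dissolved in EtOH/DMSO 1:1, absorbance read at 540 nm. Mean ± SD of three independent experiments.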

CCRF-CEM = assay: Cytotoxicity against human CCRF-CEM cells after 48 hrs by SRB assay; format: functional
In short: (§3)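 NCI-60 five-dose testing, 100 to 0.01 µM, under a 48 h continuous-exposure protocol. Growth estimated by SRB protein assay, read spectrophotometrically against untreated controls; IC50 derived from the dose-response.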

OVCAR-3 = assay: Cytotoxicity against human OVCAR3 cells after 48 hrs by SRB assay; format: functional; settings: OVCAR-3, 48 h; in short: as §1
SK-OV-3 = assay: Cytotoxicity against human SKOV3 cells after 48 hrs by SRB assay; format: functional; settings: SK-OV-3, 48 h
In short: (§4)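 NCI-60 five-dose mode on the full human tumour line panel. Concentrations ran from 100 to 0.01 µM with 48 h continuous exposure. Growth was estimated by SRB protein staining against untreated controls, and IC50 values were derived from the dose–response.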

MDA-MB-435 [4] = assay: Induction of apoptosis in human MDA-MB-435 cells assessed as dispersed and rounded cells at 5 uM after 20 hrs by Hoechst 33342 staining-based phase-contrast microscopy; format: functional, cell-based
In short: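 MDA-MB-435 human melanoma cells were grown in Ham's F12/DMEM (1:1) with 10% FCS and antibiotics at 37 °C under 5% CO₂. Cells were exposed to 5 μM compound or left untreated. They were imaged by phase-contrast microscopy 20 h after treatment.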

UACC-62 = assay: Cytotoxicity against human UACC62 cells after 48 hrs by SRB assay; format: functional; settings: UACC-62, 48 h; in short: as §4
HCT-116 = assay: Cytotoxicity against human HCT116 cells after 48 hrs by SRB assay; format: functional; settings: HCT-116, 48 h; in short: as §3
LOX IMVI = assay: Cytotoxicity against human LOXIMVI cells after 48 hrs by SRB assay; format: functional; in short: as §3
SK-MEL-2 [5] = assay: Cytotoxicity against human SK-MEL-2 cells after 48 hrs by SRB assay; format: functional; settings: SK-MEL-2, 48 h; in short: as §1
COLO 205 = assay: Cytotoxicity against human COLO205 cells after 48 hrs by SRB assay; format: functional; settings: COLO 205, 48 h; in short: as §3
MCF7 = assay: Cytotoxicity against human MCF7 cells after 48 hrs by SRB assay; format: functional; settings: MCF7, 48 h; in short: as §3
HOP-92 = assay: Cytotoxicity against human HOP92 cells after 48 hrs by SRB assay; format: functional; settings: HOP-92, 48 h; in short: as §3
[6] = Cytotoxicity against human NCI-ADR-RES cells after 48 hrs by SRB assay; format: functional; in short: as §1
HOP-62 = assay: Cytotoxicity against human HOP62 cells after 48 hrs by SRB assay; format: functional; settings: HOP-62, 48 h; in short: as §3
MDA-MB-435 [7] = assay: Cell cycle arrest in human MDA-MB-435 cells assessed as accumulation at S phase at 5 uM after 48 hrs by propidium iodide staining-based FACS analysis (reference value: 22.8%); format: functional
SF-539 = assay: Cytotoxicity against human SF539 cells after 48 hrs by SRB assay; format: functional; settings: SF-539, 48 h; in short: as §1
U-251 = assay: Cytotoxicity against human U251 cells after 48 hrs by SRB assay; format: functional; settings: U-251, 48 h; in short: as §4
TK-10 = assay: Cytotoxicity against human TK10 cells after 48 hrs by SRB assay; format: functional; settings: TK-10, 48 h; in short: as §4
SW-620 = assay: Cytotoxicity against human SW620 cells after 48 hrs by SRB assay; format: functional; settings: SW-620, 48 h; in short: as §4
KM12 = assay: Cytotoxicity against human KM12 cells after 48 hrs by SRB assay; format: functional; settings: KM12, 48 h; in short: as §3
SR = assay: Cytotoxicity against human SR cells after 48 hrs by SRB assay; format: functional; in short: as §4
MDA-MB-435 [8] = assay: Induction of apoptosis in human MDA-MB-435 cells assessed as chromatin condensation at 5 uM after 20 hrs by Hoechst 33342 staining-based phase-contrast microscopy; format: functional, cell-based
MDA-MB-435 [9] = assay: Cytotoxicity against human MDA-MB-435 cells assessed as reduction in cell growth at 1 to 10 uM after 48 hrs by MTT assay relative to untreated control; format: functional; design: scale not given: the % may be the effect or the level left; in short: as §2
SK-MEL-2 [10] = assay: Cytotoxicity against human SK-MEL-2 cells assessed as reduction in cell growth at 1 to 10 uM after 48 hrs by MTT assay relative to untreated control; format: functional; design: scale not given: the % may be the effect or the level left; in short: as §2
MDA-MB-435 [11] = assay: Induction of apoptosis in human MDA-MB-435 cells assessed as stretched stress action fibres at 5 uM after 20 hrs by Hoechst 33342 staining-based […] microscopy; format: functional, cell-based
In short: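 MDA-MB-435 cells were grown for 24 h, then treated with or without 5 μM compound for 20 h. Cells were fixed for 20 min and permeabilised with 0.2% Triton X-100 for 4 min at room temperature. Actin was stained with a mouse anti-actin antibody and an Alexa Fluor 568 anti-mouse antibody, each for 1 h at RT. Nuclei were counterstained with Hoechst 33342, and cells were imaged by confocal microscopy.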

[12] = read-out: LC50 (the source's name)

In the case of C[C@@H]1NC(c2ccc(Br)cc2)=Nc2nc3ccccn3c2C1=O, the Activity (MDA-MB-435 [1]) is reported as 8.6%, the GI50 [2] is reported as 23.5 µM and the TGI [2] is reported as over 100 µM. For the same compound, the CC50 [2, 12] was over 100 µM, the IC50 (MDA-MB-435 [3]) was 1.7 µM and the GI50 (CCRF-CEM) was 6.56 µM. It also gave a TGI (CCRF-CEM) of over 100 µM, a CC50 (CCRF-CEM; [12]) of over 100 µM and a GI50 (OVCAR-3) of 3.34 µM. The TGI (OVCAR-3) was 17.8 µM, the CC50 (OVCAR-3; [12]) was over 100 µM and the GI50 (SK-OV-3) was 4.41 µM. For the same compound, the TGI (SK-OV-3) was over 100 µM, the CC50 (SK-OV-3; [12]) was over 100 µM and the Activity (MDA-MB-435 [4]) was “Active”. It also gave a GI50 (UACC-62) of 4.35 µM, a TGI (UACC-62) of over 100 µM and a CC50 (UACC-62; [12]) of over 100 µM. For the same compound, the GI50 (HCT-116) was 4.04 µM, the TGI (HCT-116) was over 100 µM and the CC50 (HCT-116; [12]) was over 100 µM. The GI50 (LOX IMVI) was 6.34 µM, the TGI (LOX IMVI) was over 100 µM and the CC50 (LOX IMVI; [12]) was over 100 µM. It also gave a GI50 (SK-MEL-2 [5]) of 15.7 µM, a TGI (SK-MEL-2 [5]) of over 100 µM and a CC50 (SK-MEL-2 [5]; [12]) of over 100 µM. For the same compound, the GI50 (COLO 205) was 1.87 µM, the TGI (COLO 205) was 4.75 µM and the CC50 (COLO 205; [12]) was 95.8 µM. The GI50 (MCF7) was 2.99 µM, the TGI (MCF7) was over 100 µM and the CC50 (MCF7; [12]) was over 100 µM. The GI50 (HOP-92) was 1.16 µM, the TGI (HOP-92) was 22.9 µM and the CC50 (HOP-92; [12]) was over 100 µM. The GI50 [6] was 7.45 µM, the TGI [6] was over 100 µM and the CC50 [6, 12] was over 100 µM. For the same compound, the GI50 (HOP-62) was 5.75 µM, the TGI (HOP-62) was over 100 µM and the CC50 (HOP-62; [12]) was over 100 µM. The Activity (MDA-MB-435 [7]) was 30.8%, the GI50 (SF-539) was 7.98 µM and the TGI (SF-539) was 85.3 µM. For the same compound, the CC50 (SF-539; [12]) was over 100 µM, the GI50 (U-251) was 6.64 µM and the TGI (U-251) was over 100 µM. It also gave a CC50 (U-251; [12]) of over 100 µM, a GI50 (TK-10) of 21 µM and a TGI (TK-10) of over 100 µM. It also gave a CC50 (TK-10; [12]) of over 100 µM, a GI50 (SW-620) of 3.75 µM and a TGI (SW-620) of over 100 µM. It also gave a CC50 (SW-620; [12]) of over 100 µM, a GI50 (KM12) of 3.39 µM and a TGI (KM12) of over 100 µM. For the same compound, the CC50 (KM12; [12]) was over 100 µM, the GI50 (SR) was 2.42 µM and the TGI (SR) was over 100 µM. For the same compound, the CC50 (SR; [12]) was over 100 µM and the Activity (MDA-MB-435 [8]) was “Active”.

With C[C@@H]1NC(c2ccccc2)=Nc2nc3ccccn3c2C1=O the Activity (MDA-MB-435 [9]) was 20%, the Activity (SK-MEL-2 [10]) was 20% and the Activity (MDA-MB-435 [11]) was “inactive”.
